{"source": "ChEMBL document CHEMBL4342476", "about": "“Identification of RIPK3 Type II Inhibitors Using High-Throughput Mechanistic Studies in Hit Triage” (ACS Med Chem Lett, 2020)", "key": {"[1]": {"target": "T1, Receptor-interacting serine/threonine-protein kinase 1 (Homo sapiens, UniProt Q13546)", "T1 sequence (Q13546 whole entry)": "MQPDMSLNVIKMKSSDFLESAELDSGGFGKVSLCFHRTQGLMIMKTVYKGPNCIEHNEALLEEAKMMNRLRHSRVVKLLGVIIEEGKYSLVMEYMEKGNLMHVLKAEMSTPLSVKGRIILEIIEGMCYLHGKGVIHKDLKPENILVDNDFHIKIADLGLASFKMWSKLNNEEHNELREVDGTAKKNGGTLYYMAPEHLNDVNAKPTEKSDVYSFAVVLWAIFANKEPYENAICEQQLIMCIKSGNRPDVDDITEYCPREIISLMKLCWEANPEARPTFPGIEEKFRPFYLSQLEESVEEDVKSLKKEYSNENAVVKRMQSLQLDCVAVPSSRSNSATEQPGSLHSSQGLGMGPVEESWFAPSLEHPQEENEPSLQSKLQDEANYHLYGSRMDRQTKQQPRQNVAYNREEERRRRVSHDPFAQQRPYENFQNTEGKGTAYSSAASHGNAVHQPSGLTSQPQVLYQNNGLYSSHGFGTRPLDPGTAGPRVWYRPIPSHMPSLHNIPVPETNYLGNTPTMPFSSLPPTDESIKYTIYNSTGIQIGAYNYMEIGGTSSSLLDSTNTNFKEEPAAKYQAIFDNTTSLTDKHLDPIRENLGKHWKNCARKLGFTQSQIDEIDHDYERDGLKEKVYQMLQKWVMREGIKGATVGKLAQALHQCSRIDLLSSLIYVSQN", "test": "Displacement of fluorescein labeled ATP probe from His/GST-tagged RIPK1 (unknown origin) incubated for 60 mins by HTRF assay"}, "[2]": {"target": "T2, Receptor-interacting serine/threonine-protein kinase 2 (Homo sapiens, UniProt O43353)", "T2 sequence (O43353 whole entry)": "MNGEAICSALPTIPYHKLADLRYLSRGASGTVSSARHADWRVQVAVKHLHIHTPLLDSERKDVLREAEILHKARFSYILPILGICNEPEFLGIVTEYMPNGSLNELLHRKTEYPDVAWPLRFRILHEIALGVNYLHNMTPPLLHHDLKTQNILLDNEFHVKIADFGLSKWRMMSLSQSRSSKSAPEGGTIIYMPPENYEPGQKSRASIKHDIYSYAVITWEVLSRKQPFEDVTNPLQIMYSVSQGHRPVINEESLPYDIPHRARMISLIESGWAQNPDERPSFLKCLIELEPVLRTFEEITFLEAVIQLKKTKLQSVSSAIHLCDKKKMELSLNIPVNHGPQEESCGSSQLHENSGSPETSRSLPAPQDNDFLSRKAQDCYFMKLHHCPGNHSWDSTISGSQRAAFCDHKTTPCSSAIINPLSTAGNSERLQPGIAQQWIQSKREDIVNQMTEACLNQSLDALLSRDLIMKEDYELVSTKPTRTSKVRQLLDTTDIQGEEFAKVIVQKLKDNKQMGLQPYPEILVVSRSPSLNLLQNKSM", "test": "Displacement of fluorescein labeled ATP probe from His/GST-tagged RIPK2 (unknown origin) incubated for 60 mins by HTRF assay"}, "[3]": {"target": "Mitogen-activated protein kinase 14 (Homo sapiens, UniProt Q16539)", "sequence (Q16539 whole entry)": "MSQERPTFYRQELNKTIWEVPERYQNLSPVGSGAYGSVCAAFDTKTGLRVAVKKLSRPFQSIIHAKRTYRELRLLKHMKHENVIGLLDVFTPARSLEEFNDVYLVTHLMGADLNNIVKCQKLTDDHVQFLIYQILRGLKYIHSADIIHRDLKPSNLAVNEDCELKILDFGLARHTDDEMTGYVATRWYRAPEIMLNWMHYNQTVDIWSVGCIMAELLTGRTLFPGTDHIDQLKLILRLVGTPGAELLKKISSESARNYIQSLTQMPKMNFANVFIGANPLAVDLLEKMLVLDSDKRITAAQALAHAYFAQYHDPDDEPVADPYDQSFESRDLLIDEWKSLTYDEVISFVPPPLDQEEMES", "test": "Binding affinity to p38alpha (unknown origin)", "assay_type": "ADME"}, "[4]": {"target": "T3, Receptor-interacting serine/threonine-protein kinase 3 (Homo sapiens, UniProt Q9Y572)", "test": "Displacement of fluorescein labeled ATP probe from full length His/GST-tagged RIPK3 (unknown origin) incubated for 60 mins by HTRF assay"}, "[5]": {"target": "Hepatocyte growth factor receptor (Homo sapiens, UniProt P08581)", "sequence (P08581 whole entry)": "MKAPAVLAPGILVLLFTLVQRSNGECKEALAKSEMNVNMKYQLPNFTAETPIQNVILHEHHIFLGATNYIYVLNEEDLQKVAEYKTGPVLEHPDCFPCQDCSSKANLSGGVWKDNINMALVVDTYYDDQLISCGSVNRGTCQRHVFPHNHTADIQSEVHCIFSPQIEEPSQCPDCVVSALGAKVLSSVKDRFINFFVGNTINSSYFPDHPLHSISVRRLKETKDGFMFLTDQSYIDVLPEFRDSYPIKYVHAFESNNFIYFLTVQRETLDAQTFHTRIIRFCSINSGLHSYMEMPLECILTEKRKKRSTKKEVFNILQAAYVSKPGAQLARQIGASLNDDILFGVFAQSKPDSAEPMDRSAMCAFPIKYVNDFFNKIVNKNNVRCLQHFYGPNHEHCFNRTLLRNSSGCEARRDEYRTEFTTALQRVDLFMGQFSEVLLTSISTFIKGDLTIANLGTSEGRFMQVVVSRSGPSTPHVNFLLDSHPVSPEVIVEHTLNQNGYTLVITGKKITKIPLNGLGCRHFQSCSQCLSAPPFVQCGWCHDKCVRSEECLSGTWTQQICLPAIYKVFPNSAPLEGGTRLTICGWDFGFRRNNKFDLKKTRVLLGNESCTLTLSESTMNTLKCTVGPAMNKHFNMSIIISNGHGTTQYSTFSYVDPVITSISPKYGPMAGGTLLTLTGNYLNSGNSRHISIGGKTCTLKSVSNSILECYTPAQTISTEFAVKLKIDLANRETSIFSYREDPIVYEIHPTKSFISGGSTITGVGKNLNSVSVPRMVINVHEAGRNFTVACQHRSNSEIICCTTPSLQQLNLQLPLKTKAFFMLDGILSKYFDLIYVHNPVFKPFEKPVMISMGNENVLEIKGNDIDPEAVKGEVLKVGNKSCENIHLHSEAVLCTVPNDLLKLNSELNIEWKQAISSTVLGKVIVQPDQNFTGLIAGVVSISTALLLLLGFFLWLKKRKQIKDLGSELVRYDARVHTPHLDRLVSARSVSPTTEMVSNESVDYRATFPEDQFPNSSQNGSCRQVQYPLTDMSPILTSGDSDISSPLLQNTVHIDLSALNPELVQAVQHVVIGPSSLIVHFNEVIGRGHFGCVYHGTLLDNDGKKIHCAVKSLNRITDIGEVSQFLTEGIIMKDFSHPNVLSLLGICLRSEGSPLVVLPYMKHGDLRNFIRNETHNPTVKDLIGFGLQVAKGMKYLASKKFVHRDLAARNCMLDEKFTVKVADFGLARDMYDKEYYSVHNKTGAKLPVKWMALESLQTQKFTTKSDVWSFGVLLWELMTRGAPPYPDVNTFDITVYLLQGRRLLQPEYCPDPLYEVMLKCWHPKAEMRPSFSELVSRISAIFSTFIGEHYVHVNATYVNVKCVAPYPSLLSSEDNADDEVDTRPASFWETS", "test": "Displacement of fluorescein labeled ATP probe from His/GST-tagged c-Met (unknown origin) incubated for 60 mins by HTRF assay"}, "[6]": {"target": "T3, Receptor-interacting serine/threonine-protein kinase 3", "test": "Time dependent inhibition of full length His/GST-tagged RIPK3 (unknown origin) measured every 5 mins for 60 mins in presence of fluorescein labeled probe by HTRF assay relative to control", "details": "1 h; call rule not given here"}, "[7]": {"target": "T1, Receptor-interacting serine/threonine-protein kinase 1", "test": "Displacement of fluorescein labeled probe from full length human GST-tagged RIPK1 expressed in Sf9 cells incubated for 60 mins by HTRF assay"}, "[8]": {"target": "T3, Receptor-interacting serine/threonine-protein kinase 3", "test": "Displacement of fluorescein labeled probe from full length human GST-tagged RIPK3 expressed in Sf9 cells incubated for 60 mins by HTRF assay"}, "[9]": {"target": "T2, Receptor-interacting serine/threonine-protein kinase 2", "test": "Displacement of fluorescein labeled probe from full length human GST-tagged RIPK2 expressed in Sf9 cells incubated for 60 mins by HTRF assay"}, "[10]": {"target": "T3, Receptor-interacting serine/threonine-protein kinase 3", "test": "Time dependent inhibition of full length His/GST-tagged RIPK3 (unknown origin) measured every 5 mins for 60 mins in presence of fluorescein labeled probe by HTRF assay relative to control", "method_in_brief": "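Active full-length RIPK3 was preformed as a complex with the fluorescent probe and antibody. Inhibitor was then added as an 11-point concentration-response series, with HTRF read at 5 and 60 min. Time dependency was scored as the fold shift in IC50 between the two reads; ≥5-fold flagged possible slow binding.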"}, "[11]": {"target": "T3, Receptor-interacting serine/threonine-protein kinase 3", "test": "Time dependent inhibition of full length His/GST-tagged RIPK3 (unknown origin) measured every 5 mins for 60 mins in presence of fluorescein labeled probe by HTRF assay relative to control", "details": "1 h", "remark": "listed apart in the source"}, "[12]": {"test": "Selectivity index, ratio of IC50 for displacement of fluorescein labeled ATP probe from His/GST-tagged RIPK1 (unknown origin) incubated for 60 mins by HTRF assay to IC50 for displacement of fluorescein labeled ATP probe from His/GST-tagged c-Met (unknown origin) incubated for 60 mins by HTRF assay", "details": "human, 1 h"}, "[13]": {"organism": "Homo sapiens", "test": "(§1) Selectivity index, ratio of IC50 for displacement of fluorescein labeled ATP probe from His/GST-tagged c-Met (unknown origin) incubated for 60 mins by HTRF assay to IC50 for displacement of fluorescein labeled ATP probe from full length His/GST-tagged RIPK3 (unknown origin) incubated for 60 mins by HTRF assay"}, "[14]": {"target": "T1, Receptor-interacting serine/threonine-protein kinase 1", "test": "Displacement of fluorescein labeled ATP probe from full length His/GST-tagged RIPK1 (unknown origin) incubated for 60 mins by HTRF assay"}, "[15]": {"test": "Selectivity index, ratio of IC50 for displacement of fluorescein labeled ATP probe from His/GST-tagged RIPK2 (unknown origin) incubated for 60 mins by HTRF assay to IC50 for displacement of fluorescein labeled ATP probe from His/GST-tagged c-Met (unknown origin) incubated for 60 mins by HTRF assay", "details": "human, 1 h"}, "[16]": {"organism": "Homo sapiens", "test": "as §1, with “RIPK1” for “c-Met”"}}, "data": [{"smiles": "O=C(Nc1ccc(Oc2ccncc2)c2ccccc12)c1cccn(-c2ccc(F)cc2)c1=O", "values": [{"measurement": "IC50", "setting": "[1]", "value": "> 15000", "unit": "nM"}, {"measurement": "IC50", "setting": "[2]", "value": "> 15000", "unit": "nM"}, {"measurement": "Activity", "setting": "[3]", "value": "Active"}, {"measurement": "IC50", "setting": "[4]", "value": 50, "unit": "nM"}, {"measurement": "IC50", "setting": "[5]", "value": 12000, "unit": "nM"}]}, {"smiles": "Nc1ccc(C#Cc2c(Oc3ccc(NC(=O)c4cccn(-c5ccc(F)cc5)c4=O)cc3F)ccnc2N)nc1", "values": [{"measurement": "fold change (FC)", "setting": "[6]", "value": 6}, {"measurement": "IC50", "setting": "[7]", "value": 310, "unit": "nM"}, {"measurement": "IC50", "setting": "[8]", "value": 0.3, "unit": "nM"}, {"measurement": "IC50", "setting": "[9]", "value": 2400, "unit": "nM"}, {"measurement": "fold change (FC)", "setting": "[10]", "value": 6}, {"measurement": "fold change (FC)", "setting": "[11]", "value": 6}]}, {"smiles": "Cc1cc(NC(=O)c2cccn(-c3ccc(F)cc3)c2=O)cc(C)c1Oc1ccnc(NC(=O)C2CC2)c1", "values": [{"measurement": "IC50", "setting": "[1]", "value": 11000, "unit": "nM"}, {"measurement": "IC50", "setting": "[2]", "value": 3100, "unit": "nM"}, {"measurement": "IC50", "setting": "[4]", "value": 88, "unit": "nM"}, {"measurement": "IC50", "setting": "[5]", "value": 300, "unit": "nM"}]}, {"smiles": "O=C(Nc1ccc(Oc2ccncc2)c(F)c1)c1cccc(-c2ccc(F)cc2)c1", "values": [{"measurement": "IC50", "setting": "[1]", "value": "> 15000", "unit": "nM"}, {"measurement": "IC50", "setting": "[2]", "value": "> 15000", "unit": "nM"}, {"measurement": "IC50", "setting": "[4]", "value": "> 15000", "unit": "nM"}, {"measurement": "IC50", "setting": "[5]", "value": 4500, "unit": "nM"}]}, {"smiles": "O=C(Nc1ccc(Oc2ccnc3[nH]ccc23)c(F)c1)c1cccn(-c2ccc(F)cc2)c1=O", "values": [{"measurement": "IC50", "setting": "[1]", "value": 1500, "unit": "nM"}, {"measurement": "IC50", "setting": "[2]", "value": "> 15000", "unit": "nM"}, {"measurement": "IC50", "setting": "[4]", "value": 180, "unit": "nM"}]}, {"smiles": "Cc1c(NC(=O)c2cccn(-c3ccc(F)cc3)c2=O)ccc(Oc2ccncc2)c1C", "values": [{"measurement": "Ratio IC50", "setting": "[12]", "value": "> 10"}, {"measurement": "Ratio IC50", "setting": "[13]", "value": "> 10"}, {"measurement": "IC50", "setting": "[2]", "value": "> 15000", "unit": "nM"}, {"measurement": "IC50", "setting": "[14]", "value": "> 15000", "unit": "nM"}, {"measurement": "IC50", "setting": "[4]", "value": 180, "unit": "nM"}, {"measurement": "Ratio IC50", "setting": "[15]", "value": "> 10"}, {"measurement": "IC50", "setting": "[5]", "value": "> 1500", "unit": "nM"}]}, {"smiles": "O=C(Nc1ccc(Oc2ccnc(NC(=O)C3CC3)c2)c(F)c1)c1cccn(-c2ccc(F)cc2)c1=O", "values": [{"measurement": "IC50", "setting": "[1]", "value": 180, "unit": "nM"}, {"measurement": "IC50", "setting": "[2]", "value": 1800, "unit": "nM"}, {"measurement": "Ratio IC50", "setting": "[16]", "value": 38}, {"measurement": "IC50", "setting": "[4]", "value": 2.9, "unit": "nM"}, {"measurement": "IC50", "setting": "[5]", "value": 2.5, "unit": "nM"}]}, {"smiles": "Cc1ccc(COC(=O)Nc2cc(-c3cc4c([nH]3)CCNC4=O)ccn2)cc1", "values": [{"measurement": "fold change (FC)", "setting": "[6]", "value": 2}, {"measurement": "IC50", "setting": "[7]", "value": 17000, "unit": "nM"}, {"measurement": "IC50", "setting": "[8]", "value": 270, "unit": "nM"}, {"measurement": "IC50", "setting": "[9]", "value": 50, "unit": "nM"}]}, {"smiles": "Cc1cc(NC(=O)c2cccn(-c3ccc(F)cc3)c2=O)ccc1Oc1ccnc(NC(=O)C2CC2)c1", "values": [{"measurement": "IC50", "setting": "[1]", "value": 200, "unit": "nM"}, {"measurement": "IC50", "setting": "[2]", "value": 680, "unit": "nM"}, {"measurement": "IC50", "setting": "[4]", "value": 8, "unit": "nM"}, {"measurement": "IC50", "setting": "[5]", "value": 6.3, "unit": "nM"}]}, {"smiles": "Cc1c(NC(=O)c2cccn(-c3ccc(F)cc3)c2=O)ccc(Oc2ccnc(NC(=O)C3CC3)c2)c1C", "values": [{"measurement": "Ratio IC50", "setting": "[13]", "value": 100}, {"measurement": "IC50", "setting": "[1]", "value": 5500, "unit": "nM"}, {"measurement": "IC50", "setting": "[2]", "value": "> 10000", "unit": "nM"}, {"measurement": "IC50", "setting": "[4]", "value": 91, "unit": "nM"}, {"measurement": "IC50", "setting": "[5]", "value": 1100, "unit": "nM"}]}, {"smiles": "Cc1cc(NC(=O)c2cccn(-c3ccc(F)cc3)c2=O)cc(C)c1Oc1ccncc1", "values": [{"measurement": "IC50", "setting": "[1]", "value": "> 15000", "unit": "nM"}, {"measurement": "IC50", "setting": "[2]", "value": 13000, "unit": "nM"}, {"measurement": "IC50", "setting": "[4]", "value": 320, "unit": "nM"}, {"measurement": "IC50", "setting": "[5]", "value": 500, "unit": "nM"}]}, {"smiles": "O=C(Nc1ccc(Oc2ccncc2)c(F)c1)c1cccn(-c2ccc(F)cc2)c1=O", "values": [{"measurement": "IC50", "setting": "[1]", "value": "> 15000", "unit": "nM"}, {"measurement": "IC50", "setting": "[2]", "value": "> 15000", "unit": "nM"}, {"measurement": "IC50", "setting": "[4]", "value": 400, "unit": "nM"}, {"measurement": "IC50", "setting": "[5]", "value": 18, "unit": "nM"}]}, {"smiles": "CC#Cc1c(Oc2ccc(NC(=O)c3cccn(-c4ccc(F)cc4)c3=O)cc2F)ccnc1N", "values": [{"measurement": "IC50", "setting": "[2]", "value": 3000, "unit": "nM"}, {"measurement": "IC50", "setting": "[14]", "value": 600, "unit": "nM"}, {"measurement": "IC50", "setting": "[4]", "value": 16, "unit": "nM"}]}]}
